Laboratory results reported in ChEMBL document CHEMBL4270564, “Synergistic inhibition of the Hedgehog pathway by newly designed Smo and Gli antagonists bearing the isoflavone scaffold” (Eur J Med Chem, 2018).
The source made the active and inactive calls. The rule behind the calls is not given here.

Columns and labels:
Protein smoothened = Protein smoothened (Mus musculus, UniProt P56726); test: Antagonist activity at smo in SAG-treated mouse Light2 cells after 48 hrs by renilla luciferase reporter gene assay; assay type: functional
How it was run: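 NIH3T3 Shh-Light II cells carry a stable Gli-responsive firefly luciferase reporter plus pRL-TK Renilla. They were stimulated with SAG 200 nM and treated with compound for 48 h. Read-out was dual-luciferase, as the Luciferase/Renilla ratio. Mean ± SD of three independent experiments, each in triplicate.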

Zinc finger protein GLI1 = biological target: T1, Zinc finger protein GLI1 (Mus musculus, UniProt P47806); test: Inhibition of Gli1 transcriptional activity in mouse embroyonic fibroblasts after 24 hrs by renilla luciferase reporter gene assay
T1 sequence (P47806 whole entry): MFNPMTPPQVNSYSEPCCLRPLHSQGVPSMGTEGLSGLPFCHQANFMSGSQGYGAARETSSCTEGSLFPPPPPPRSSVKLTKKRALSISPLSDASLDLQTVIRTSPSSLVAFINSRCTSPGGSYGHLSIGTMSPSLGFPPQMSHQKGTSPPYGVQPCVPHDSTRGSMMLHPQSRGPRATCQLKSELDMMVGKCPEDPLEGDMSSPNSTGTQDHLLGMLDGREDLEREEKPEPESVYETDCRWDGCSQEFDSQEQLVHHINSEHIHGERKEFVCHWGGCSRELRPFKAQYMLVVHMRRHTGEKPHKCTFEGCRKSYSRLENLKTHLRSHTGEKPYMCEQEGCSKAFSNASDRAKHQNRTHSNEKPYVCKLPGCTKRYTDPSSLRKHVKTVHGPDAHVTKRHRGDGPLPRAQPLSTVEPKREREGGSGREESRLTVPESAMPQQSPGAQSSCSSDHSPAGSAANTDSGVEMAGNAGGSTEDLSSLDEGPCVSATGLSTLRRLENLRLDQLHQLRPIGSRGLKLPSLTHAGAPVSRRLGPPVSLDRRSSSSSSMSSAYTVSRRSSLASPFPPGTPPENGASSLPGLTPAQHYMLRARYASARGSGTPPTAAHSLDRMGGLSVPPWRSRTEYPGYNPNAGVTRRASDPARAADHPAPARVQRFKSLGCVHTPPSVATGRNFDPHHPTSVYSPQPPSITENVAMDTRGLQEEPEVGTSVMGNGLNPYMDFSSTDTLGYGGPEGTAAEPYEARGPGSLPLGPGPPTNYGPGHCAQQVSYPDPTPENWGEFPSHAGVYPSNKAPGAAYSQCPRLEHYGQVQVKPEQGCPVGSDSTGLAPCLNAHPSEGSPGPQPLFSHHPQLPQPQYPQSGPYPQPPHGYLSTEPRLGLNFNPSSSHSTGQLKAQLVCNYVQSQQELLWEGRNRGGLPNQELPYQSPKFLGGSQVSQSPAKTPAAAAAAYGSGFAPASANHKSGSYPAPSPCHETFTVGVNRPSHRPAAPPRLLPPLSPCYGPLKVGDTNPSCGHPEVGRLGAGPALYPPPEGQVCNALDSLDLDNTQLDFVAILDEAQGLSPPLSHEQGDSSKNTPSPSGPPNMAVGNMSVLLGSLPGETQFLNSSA
How it was run: (§1)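 Wild-type MEFs expressing ectopic Gli1 were transfected with 12XGliBS-Luc, pRL-TK Renilla and empty or Gli1 vector. They were exposed to rising compound concentrations for 24 h; DMSO-only controls. Luciferase/Renilla ratio; mean ± SD of three independent experiments.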

[1] = biological target: T2, Zinc finger protein GLI1 (Mus musculus) (UniProt P47806); test: Inhibition of Gli1 transcriptional activity in Smo-/- mouse embroyonic fibroblasts up to 20 uM after 24 hrs by renilla luciferase reporter gene assay
T2 sequence (whole entry): T1 sequence (P47806 whole entry)
How it was run: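 Smo-/- MEFs were transfected with 12xGliBS-Luc and pRL-TK Renilla plus empty or Gli1 vector. They were treated with increasing concentrations of compound for 24 h; DMSO-only controls. Read-out was luciferase normalized to Renilla. Mean ± SD of three independent experiments; t-test versus DMSO.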

[2] = biological target: Protein smoothened (Mus musculus) (UniProt P56726); test: Antagonist activity at smo in SuFu-/- mouse embroyonic fibroblasts assessed as downregulation of Gli1 mRNA levels after 48 hrs by qRT-PCR method; assay type: functional
How it was run: (§2)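 SuFu-/- MEFs were grown in DMEM with 10% FBS, antibiotics and L-glutamine, then treated with compound for 48 h; DMSO-only controls. Gli1 and Gli2 mRNA were measured by qRT-PCR and normalized to HPRT. Mean ± SD of three independent experiments; Student's t-test versus DMSO.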

Medulloblastoma cell [3] = test: Growth inhibition of mouse Ptch+/- medulloblastoma cells at 0.125 uM after 72 hrs relative to control; assay type: functional; conditions: read-out: GI
How it was run: (§3)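 Primary medulloblastoma cells were freshly isolated from Ptch+/- mouse tumors. They were kept in short-term culture in Neurobasal Media-A with B27 minus vitamin A to retain Hh sensitivity. Cells were exposed to single compounds for 72 h, and percent growth inhibition was reported as mean ± SD.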

Medulloblastoma cell [4] = test: Growth inhibition of mouse Ptch+/- medulloblastoma cells at 0.25 uM after 72 hrs relative to control; assay type: functional; conditions: read-out: GI; how it was run: as §3
Medulloblastoma cell [5] = test: Growth inhibition of mouse Ptch+/- medulloblastoma cells at 0.5 uM after 72 hrs relative to control; assay type: functional; conditions: read-out: GI; how it was run: as §3
Medulloblastoma cell [6] = test: Growth inhibition of mouse Ptch+/- medulloblastoma cells at 1 uM after 72 hrs relative to control; assay type: functional; conditions: read-out: GI; how it was run: as §3
Medulloblastoma cell [7] = test: Growth inhibition of mouse Ptch+/- medulloblastoma cells at 2 uM after 72 hrs relative to control; assay type: functional; conditions: read-out: GI
Medulloblastoma cell [8] = test: Synergistic growth inhibition of mouse Ptch+/- medulloblastoma cells at 0.125 uM after 72 hrs in presence of Gli inhibitor GlaB; assay type: functional; conditions: read-out: GI
How it was run: (§4)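 Freshly isolated Ptch+/- mouse medulloblastoma primary cells were held in short-term Neurobasal-A/B27 (minus vitamin A) culture. They were treated for 72 h with a binary combination of a Gli1 antagonist and a Smo antagonist, each at the stated concentration. Percent growth inhibition was reported.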

Medulloblastoma cell [9] = test: Synergistic growth inhibition of mouse Ptch+/- medulloblastoma cells at 0.25 uM after 72 hrs in presence of Gli inhibitor GlaB; assay type: functional; conditions: read-out: GI; how it was run: as §4
Medulloblastoma cell [10] = test: Synergistic growth inhibition of mouse Ptch+/- medulloblastoma cells at 0.5 uM after 72 hrs in presence of Gli inhibitor GlaB; assay type: functional; conditions: read-out: GI; how it was run: as §4
[11] = biological target: Protein smoothened (Mus musculus) (UniProt P56726); test: Antagonist activity at smo in SuFu-/- mouse embroyonic fibroblasts assessed as downregulation of Gli2 mRNA levels after 48 hrs by qRT-PCR method; assay type: functional; how it was run: as §2
MEF [12] = test: Downregulation of Gli1 levels in SuFu-/- mouse embroyonic fibroblasts up to 20 uM after 48 hrs by qRT-PCR
MEF [13] = test: Downregulation of Gli2 levels in SuFu-/- mouse embroyonic fibroblasts up to 20 uM after 48 hrs by qRT-PCR
[14] = biological target: T2, Zinc finger protein GLI1 (Mus musculus); test: Inhibition of Gli1 transcriptional activity in mouse embroyonic fibroblasts up to 30 uM after 24 hrs by renilla luciferase reporter gene assay; how it was run: as §1

Protein smoothened, sequence (P56726 whole entry): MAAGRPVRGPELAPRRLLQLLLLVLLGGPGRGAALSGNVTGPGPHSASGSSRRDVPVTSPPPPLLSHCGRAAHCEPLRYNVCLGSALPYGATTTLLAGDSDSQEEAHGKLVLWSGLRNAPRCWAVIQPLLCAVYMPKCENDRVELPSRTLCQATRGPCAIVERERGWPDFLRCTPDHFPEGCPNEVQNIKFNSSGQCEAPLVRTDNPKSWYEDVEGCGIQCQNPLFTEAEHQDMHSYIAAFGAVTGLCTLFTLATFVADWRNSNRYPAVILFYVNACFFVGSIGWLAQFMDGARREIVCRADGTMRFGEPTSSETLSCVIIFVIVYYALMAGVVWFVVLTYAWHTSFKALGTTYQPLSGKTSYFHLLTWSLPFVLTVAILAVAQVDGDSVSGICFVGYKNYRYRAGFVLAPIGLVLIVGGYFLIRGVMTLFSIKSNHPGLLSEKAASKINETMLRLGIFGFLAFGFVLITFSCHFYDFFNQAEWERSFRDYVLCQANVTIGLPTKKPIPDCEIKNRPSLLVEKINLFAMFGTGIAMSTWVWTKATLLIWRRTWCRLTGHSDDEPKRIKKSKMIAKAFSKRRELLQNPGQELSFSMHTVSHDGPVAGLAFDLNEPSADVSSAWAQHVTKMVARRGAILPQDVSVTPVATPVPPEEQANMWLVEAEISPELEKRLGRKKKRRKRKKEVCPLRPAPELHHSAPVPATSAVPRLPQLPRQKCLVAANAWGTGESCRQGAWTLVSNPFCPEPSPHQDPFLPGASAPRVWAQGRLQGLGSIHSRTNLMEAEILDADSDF
Protein smoothened (Mus musculus), sequence (P56726 whole entry): as above

Structure (SMILES): COC(=O)c1ccc(COc2cc(-c3coc4cc(OC)cc(OC)c4c3=O)ccc2OC)cc1
- IC50 (Protein smoothened; read-out: IC50): > 30 µM
- IC50 (Zinc finger protein GLI1): Nd(Toxic)

Structure (SMILES): COc1cc(OC)c2c(=O)c(-c3ccc(OCc4ccc(C(F)(F)F)cc4)c(OC)c3)coc2c1
- IC50 (Protein smoothened; read-out: IC50): 3.48 µM
- IC50 (Zinc finger protein GLI1; read-out: IC50): 55.3 µM
- inhibition [1]: inactive
- inhibition [2]: inactive
- inhibition of growth at 0.125 µM (Medulloblastoma cell [3]): 20.8%
- inhibition of growth at 0.25 µM (Medulloblastoma cell [4]): 23.5%
- inhibition of growth at 0.5 µM (Medulloblastoma cell [5]): 32.5%
- inhibition of growth at 1 µM (Medulloblastoma cell [6]): 51.8%
- inhibition of growth at 2 µM (Medulloblastoma cell [7]): 54.2%
- inhibition of growth at 0.125 µM (Medulloblastoma cell [8]): 33.5%
- inhibition of growth at 0.25 µM (Medulloblastoma cell [9]): 53.1%
- inhibition of growth at 0.5 µM (Medulloblastoma cell [10]): 60.1%
- inhibition [11]: inactive

Structure (SMILES): COc1cc(OC)c2c(=O)c(-c3ccc(OCC=C(C)C)c(OCC=C(C)C)c3)coc2c1
- inhibition of growth at 0.125 µM (Medulloblastoma cell [3]): 28.6%
- inhibition of growth at 0.25 µM (Medulloblastoma cell [4]): 42.4%
- inhibition of growth at 0.5 µM (Medulloblastoma cell [5]): 46.6%
- inhibition of growth at 1 µM (Medulloblastoma cell [6]): 55.9%
- inhibition of growth at 2 µM (Medulloblastoma cell [7]): 65.1%

Structure (SMILES): COc1cc(OC)c2c(=O)c(-c3cccc(O)c3)coc2c1
- IC50 (Protein smoothened; read-out: IC50): > 30 µM
- IC50 (Zinc finger protein GLI1): Nd(Toxic)

Structure (SMILES): COc1cc(OC)c2c(=O)c(-c3ccc(OC)c(OC/C=C(\C)CCC=C(C)C)c3)coc2c1
- IC50 (Protein smoothened; read-out: IC50): 3.61 µM
- IC50 (Zinc finger protein GLI1; read-out: IC50): 21.2 µM

Structure (SMILES): COc1cc(OC)c2c(=O)c(-c3ccc(OC)c(OCc4ccccc4)c3)coc2c1
- IC50 (Protein smoothened; read-out: IC50): 3.72 µM
- IC50 (Zinc finger protein GLI1; read-out: IC50): 17.1 µM

Structure (SMILES): COc1cc(OC)c2c(=O)c(-c3ccc(OCC=C(C)C)c(OC)c3)coc2c1
- IC50 (Protein smoothened; read-out: IC50): 6.97 µM
- IC50 (Zinc finger protein GLI1; read-out: IC50): 10.7 µM

Structure (SMILES): COc1cc(OC)c2c(=O)c(-c3ccc(OC)c(OCc4ccc([N+](=O)[O-])cc4)c3)coc2c1
- IC50 (Protein smoothened; read-out: IC50): > 30 µM
- IC50 (Zinc finger protein GLI1): Nd(Toxic)

Structure (SMILES): COc1cc(OC)c2c(=O)c(-c3ccc(OC)c(OCC=C(C)C)c3)coc2c1
- IC50 (Protein smoothened; read-out: IC50): 2.87 µM
- IC50 (Zinc finger protein GLI1; read-out: IC50): 5.7 µM
- inhibition [1]: Active
- inhibition of growth at 0.125 µM (Medulloblastoma cell [3]): 5.9%
- inhibition of growth at 0.25 µM (Medulloblastoma cell [4]): 26.3%
- inhibition of growth at 0.5 µM (Medulloblastoma cell [5]): 29.2%
- inhibition of growth at 1 µM (Medulloblastoma cell [6]): 35.6%
- inhibition of growth at 2 µM (Medulloblastoma cell [7]): 55.4%
- Activity (MEF [12]): Active
- Activity (MEF [13]): Active

Structure (SMILES): COc1cc(OC)c2c(=O)c(-c3ccc(OCc4ccccc4)c(OC)c3)coc2c1
- IC50 (Protein smoothened; read-out: IC50): 6.92 µM
- IC50 (Zinc finger protein GLI1; read-out: IC50): 39.2 µM

Structure (SMILES): COc1cc(OC)c2c(=O)c(-c3ccc(OC)c(OCc4ccc(C(N)=O)cc4)c3)coc2c1
- IC50 (Protein smoothened; read-out: IC50): > 30 µM
- IC50 (Zinc finger protein GLI1): Nd(Toxic)

Structure (SMILES): COc1cc(OC)c2c(=O)c(-c3ccc(OC/C=C(\C)CCC=C(C)C)c(OC)c3)coc2c1
- IC50 (Protein smoothened): Nd(Toxic)
- IC50 (Zinc finger protein GLI1): Nd(Toxic)

Structure (SMILES): COc1cc(OC)c2c(=O)c(-c3cccc(OCc4ccc(C(F)(F)F)cc4)c3)coc2c1
- IC50 (Protein smoothened; read-out: IC50): 10.5 µM
- IC50 (Zinc finger protein GLI1; read-out: IC50): 26.7 µM

Structure (SMILES): COc1cc(OC)c2c(=O)c(-c3ccc(OC)c(OCc4ccc(C(F)(F)F)cc4)c3)coc2c1
- IC50 (Protein smoothened; read-out: IC50): 2.58 µM
- IC50 (Zinc finger protein GLI1; read-out: IC50): 11.5 µM
- inhibition [1]: Active
- inhibition of growth at 0.125 µM (Medulloblastoma cell [3]): 37.7%
- inhibition of growth at 0.25 µM (Medulloblastoma cell [4]): 40.6%
- inhibition of growth at 0.5 µM (Medulloblastoma cell [5]): 44.5%
- inhibition of growth at 1 µM (Medulloblastoma cell [6]): 50.9%
- inhibition of growth at 2 µM (Medulloblastoma cell [7]): 54%
- Activity (MEF [12]): Active
- Activity (MEF [13]): Active

Structure (SMILES): COc1cc(OC)c2c(=O)c(-c3ccc(OCc4ccccc4)c(OCc4ccccc4)c3)coc2c1
- IC50 (Protein smoothened; read-out: IC50): 0.29 µM
- IC50 (Zinc finger protein GLI1; read-out: IC50): 57.7 µM
- inhibition [1]: inactive
- inhibition [2]: inactive
- inhibition of growth at 0.125 µM (Medulloblastoma cell [3]): 33.3%
- inhibition of growth at 0.25 µM (Medulloblastoma cell [4]): 44.2%
- inhibition of growth at 0.5 µM (Medulloblastoma cell [5]): 51.4%
- inhibition of growth at 1 µM (Medulloblastoma cell [6]): 61.2%
- inhibition of growth at 2 µM (Medulloblastoma cell [7]): 66.6%
- inhibition of growth at 0.125 µM (Medulloblastoma cell [8]): 38.3%
- inhibition of growth at 0.25 µM (Medulloblastoma cell [9]): 63.4%
- inhibition of growth at 0.5 µM (Medulloblastoma cell [10]): 70%
- inhibition [11]: inactive

Structure (SMILES): COc1cc(OC)c2c(=O)c(-c3cccc(OCC=C(C)C)c3)coc2c1
- IC50 (Protein smoothened; read-out: IC50): > 30 µM
- IC50 (Zinc finger protein GLI1; read-out: IC50): > 20 µM

Structure (SMILES): COc1cc(OC)c2c(=O)c(-c3ccc(OC)c(OCc4ccc(C#N)cc4)c3)coc2c1
- IC50 (Protein smoothened; read-out: IC50): 16 µM
- IC50 (Zinc finger protein GLI1): Nd(Toxic)

Structure (SMILES): CS(=O)(=O)c1ccc(C(=O)Nc2ccc(Cl)c(-c3ccccn3)c2)c(Cl)c1
- inhibition [14]: inactive
